Assay results from ChEMBL document CHEMBL5634116, “Strategies for developing retinoic acid receptor alpha-selective antagonists as novel agents for male contraception” (Eur J Med Chem, 2023).
≈ marks a conversion by molar mass, not a printed value. Calls of active or inactive are those of the source. No cut-off for these calls is given here.

Tests used:
[1] = system: Mus musculus; test: Effect on spermatogenesis in CD-1 mouse assessed as testicular weight at 5 mg/kg/day, po for 7 days measured on day 1 post-cessation of drug treatment (reference value: 0.12 +/- 0.01 g); type: functional; conditions: time 8 day
[2] = system: Mus musculus; test: Effect on spermatogenesis in CD-1 mouse assessed as sperm count at 5 mg/kg/day, po for 7 days measured on day 1 post-cessation of drug treatment by hemocytometry (reference value: 55.50 +/- 8.18 x 10^6No_unit); type: functional; conditions: time 8 day
[3] = target: T1, Retinoic acid receptor alpha (Homo sapiens, UniProt P10276); test: Antagonist activity at recombinant human RAR-alpha expressed in mammalian cells in presence of 9-cis-RA by luciferase reporter gene based transactivation assay; type: cell-based
T1 sequence (P10276 whole entry): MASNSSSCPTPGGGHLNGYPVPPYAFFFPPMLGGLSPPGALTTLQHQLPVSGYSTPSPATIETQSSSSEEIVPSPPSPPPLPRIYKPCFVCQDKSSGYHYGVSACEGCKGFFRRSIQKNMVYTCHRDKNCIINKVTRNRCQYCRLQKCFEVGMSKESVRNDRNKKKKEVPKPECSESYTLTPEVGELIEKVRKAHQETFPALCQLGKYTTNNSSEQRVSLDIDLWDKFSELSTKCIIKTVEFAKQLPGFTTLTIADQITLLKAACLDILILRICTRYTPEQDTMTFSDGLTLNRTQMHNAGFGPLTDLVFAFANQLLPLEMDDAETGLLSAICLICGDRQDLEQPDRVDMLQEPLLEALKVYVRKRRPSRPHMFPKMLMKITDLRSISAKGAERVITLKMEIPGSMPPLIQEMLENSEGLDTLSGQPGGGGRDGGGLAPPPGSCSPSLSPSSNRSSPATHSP
How it was run: (§1)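 Compounds 8-point dose response in triplicate, DMSO final 0.4%; overnight at 37 °C, 5% CO2; luminescence after 30 min detection reagent. IC50 by four-parameter logistic fit; agonist-free wells set background.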

[4] = target: T2, Retinoic acid receptor gamma (Homo sapiens, UniProt P13631); test: Antagonist activity at recombinant human RAR-gamma expressed in mammalian cells in presence of ATRA by luciferase reporter gene based transactivation assay; type: cell-based; how it was run: as §1
T2 sequence (P13631 whole entry): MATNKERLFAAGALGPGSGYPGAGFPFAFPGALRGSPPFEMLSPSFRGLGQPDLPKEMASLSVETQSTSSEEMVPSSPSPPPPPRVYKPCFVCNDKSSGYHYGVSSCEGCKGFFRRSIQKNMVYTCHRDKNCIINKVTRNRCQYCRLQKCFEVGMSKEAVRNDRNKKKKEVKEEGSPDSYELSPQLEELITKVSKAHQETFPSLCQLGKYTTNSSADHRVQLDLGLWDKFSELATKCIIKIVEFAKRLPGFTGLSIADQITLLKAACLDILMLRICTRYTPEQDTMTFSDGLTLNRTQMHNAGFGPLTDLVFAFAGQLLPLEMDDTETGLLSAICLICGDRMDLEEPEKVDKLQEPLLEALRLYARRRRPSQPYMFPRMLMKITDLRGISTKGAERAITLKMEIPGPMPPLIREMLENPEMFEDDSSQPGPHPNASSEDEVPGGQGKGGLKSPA

[5] = Solubility of compound in PBS at pH 7.4; type: physicochemical; conditions: buffer
How it was run: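 Solubility measured in PBS, pH 7.4.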

[6] = Metabolic stability in CD-1 mouse liver microsomes assessed as compound remaining in presence of NADPH measured for 60 mins at 10^-6 M; type: ADME, Microsome; conditions: dose 1 10^-6M, read-out: Stability
[7] = Metabolic stability in CD-1 mouse intestinal microsomes assessed as compound remaining at 2 x 10^-6 M in presence of NADPH measured for 60 mins; type: ADME, Intestine, Microsome; conditions: dose 2 10^-6M, read-out: Stability
How it was run: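 Male CD-1 mouse intestinal microsomes with NADPH, compound at 2.0 ×10−6 M, 60 min; percent parent remaining.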

[8] = Drug uptake in CD-1 mouse plasma at 10 mg/kg, po measured for 30 mins by LC-MS/MS analysis; type: ADME, organism-based; conditions: in vivo, 0.5 h
How it was run: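 Male CD-1 mice, 6-8 weeks, single oral dose 10 mg/kg in 80% Carbitol/20% saline (1.75 mg/ml). Sets of 3 mice bled and euthanized at 5, 15, 30 min to 24 h; plasma frozen ≤ −20 °C, acetonitrile-precipitated with internal standard, analysed by isocratic LC-MS/MS against calibration standards. Mean ± S.D. of 3 animals.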

[9] = system: Mus musculus; test: Effect on spermatogenesis in CD-1 mouse assessed as sperm count at 5 mg/kg/day, po for 7 days measured after 4 weeks post-cessation of drug treatment by hemocytometry; type: functional; conditions: time 5 weeks
[10] = system: Mus musculus; test: Effect on spermatogenesis in CD-1 mouse assessed as spermatids in abnormal stage IX tubules at 5 mg/kg/day, po for 7 days measured after 4 weeks post-cessation of drug treatment by hematoxylin counter-staining based analysis; type: functional, organism-based; conditions: time 5.0 weeks
[11] = system: Mus musculus; test: Effect on spermatogenesis in CD-1 mouse assessed as abnormality in spermatid translocation at 5 mg/kg/day, po for 7 days measured after 4 weeks post-cessation of drug treatment by hematoxylin counter-staining based analysis; type: functional, organism-based; conditions: time 5.0 weeks
[12] = system: Mus musculus; test: Effect on spermatogenesis in CD-1 mouse assessed as abnormality in spermatid release at 5 mg/kg/day, po for 7 days measured after 4 weeks post-cessation of drug treatment by hematoxylin counter-staining based analysis; type: functional, organism-based; conditions: time 5.0 weeks
[13] = system: Mus musculus; test: Effect on spermatogenesis in CD-1 mouse assessed as sperm count at 10 mg/kg/day, po for 2 weeks measured after 4 weeks post-cessation of drug treatment by hemocytometry (reference value: 50.30 +/- 5.90 x 10^6No_unit); type: functional; conditions: time 6 weeks
[14] = system: Mus musculus; test: Effect on spermatogenesis in CD-1 mouse assessed as abnormal stage IX tubules at 10 mg/kg/day, po for 2 weeks measured measured after 4 weeks post-cessation of drug treatment by hematoxylin counter-staining based analysis; type: functional, organism-based; conditions: time 6.0 weeks
How it was run: (§2)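 CD1 males given 10 mg/kg/day orally for 2 weeks dissolved in 20% aqueous Kollisolv (n = 10 per time point); vehicle-only controls n = 5. Testes collected one day or 4 weeks after cessation, fixed in 4% paraformaldehyde or Bouin's, paraffin-embedded, PAS-stained with hematoxylin counterstain and tubules staged by bright-field microscopy.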

[15] = system: Mus musculus; test: Effect on spermatogenesis in CD-1 mouse assessed as abnormality in spermatid translocation at 10 mg/kg/day, po for 2 weeks measured measured after 4 weeks post-cessation of drug treatment by hematoxylin counter-staining based analysis; type: functional, organism-based; conditions: time 6.0 weeks; how it was run: as §2
[16] = system: Mus musculus; test: Effect on spermatogenesis in CD-1 mouse assessed as abnormality in spermatid release at 10 mg/kg/day, po for 2 weeks measured measured after 4 weeks post-cessation of drug treatment by hematoxylin counter-staining based analysis; type: functional, organism-based; conditions: time 6.0 weeks; how it was run: as §2
[17] = system: Mus musculus; test: Effect on spermatogenesis in CD-1 mouse assessed as reduction in sperm count administered as Carbitol formulation at 10 mg/kg/day, po for 28 days consecutively measured on day 1 post-cessation of drug treatment by hemocytometry relative to control; type: functional; design: scale not given: the % may be the effect or the level left; conditions: time 29 day
[18] = system: Mus musculus; test: Effect on spermatogenesis in CD-1 mouse assessed as reduction in sperm count administered as Avicel formulation at 10 mg/kg/day, po for 28 days consecutively measured on day 1 post-cessation of drug treatment by hemocytometry relative to control; type: functional; design: scale not given: the % may be the effect or the level left; conditions: time 29 day

IC50 [3]: 4.6 nM | IC50 [4]: 310 nM | solubility [5]: 4.2 µM (≈ 1.74 µg/mL) | remaining at 1 h, 1 µM [6]: 100% | remaining at 1 h, 2 µM [7]: 100% | Drug uptake [8]: Active
SMILES: Cc1ccc(C2=CC(C)(C)Oc3ccc(C(=O)Nc4ccc(C(=O)O)cc4)cc32)cc1
Activity [1]: 0.11 g | Activity [2]: 24.5 10^6No_unit | Activity [9]: 54.9 10^6No_unit | Activity [10]: inactive | Activity [11]: inactive | Activity [12]: inactive | Activity [13]: 44.75 10^6No_unit | Activity [14]: inactive | Activity [15]: inactive | Activity [16]: inactive | Activity [17]: ~73% | Activity [18]: ~56%
